Experimental findings from ChEMBL document CHEMBL3352366, “Synthesis and biological evaluation of 2,3-dihydroimidazo[1,2-a]benzimidazole derivatives against Leishmania donovani and Trypanosoma cruzi” (Eur J Med Chem, 2014) are described below.

Structures are written as SMILES. Active and inactive are the calls of the source. The rule behind the calls is not given here.

Broadly, the EC50 is the concentration at which the effect is half-maximal. Broadly, the CC50 is the concentration giving 50% cytotoxicity.

For data set [1], the system named is Trypanosoma cruzi. In words: Antitrypanosomal activity against intracellular Trypanosoma cruzi infected in human U2OS cells after 48 hrs by confocal microscopy. The format is functional, organism-based. The essentials:
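T. cruzi tissue-culture trypomastigotes were raised in LLC-MK2 cells. U2OS cells and parasites were mixed, dispensed onto compound plates and incubated 48 h at 37 °C, 5 % CO₂. Cells were fixed with 4 % paraformaldehyde, DRAQ5-stained and imaged by confocal microscopy to count parasites and infection ratio. Controls: benznidazole 400 µM and 1 % DMSO. EC₅₀ derived from infection ratio normalized to the controls.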

In data set [2] the test system is Leishmania donovani. In words: Antileishmanial activity against intracellular amastigote stage of Leishmania donovani MHOM/ET/67/HU3 infected in human THP1 cells after 3 days by confocal microscopy. The format is functional, organism-based. The settings on record: MHOM/ET/67/HU3, THP-1, 72 h.
Data set [3] can be described thus: Cytotoxicity against human THP1 cells infected with intracellular amastigote stage of Leishmania donovani MHOM/ET/67/HU3. The format is cell-based, THP-1. The essentials:
(§1)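 Host THP-1 cytotoxicity was taken from the same intracellular amastigote images (PMA-differentiated, infected, 3-day compound exposure) by counting cell numbers normalized to 1 % DMSO. CC₅₀ is the average of duplicates; SI was calculated from EC₅₀ and CC₅₀.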

Data set [4] concerns Leishmania donovani. In words: Antileishmanial activity against intracellular amastigote stage of Leishmania donovani MHOM/ET/67/HU3 infected in human THP1 cells assessed as reduction in parasite count at 12.5 uM after 3 days by confocal microscopy. The format is functional, organism-based. The settings on record: THP-1.
The nature of data set [5]: Cytotoxicity against human U2OS cells infected with intracellular Trypanosoma cruzi. Type of data set: cell-based. The essentials: (§2)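 U2OS cytotoxicity was measured in the same 48 h T. cruzi infection assay by counting host cell numbers in the DRAQ5-stained confocal images to give CC₅₀. SI was calculated from EC₅₀ and CC₅₀.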
A short description of data set [6]: Selectivity index, ratio of IC50 for human U2OS cells to IC50 for intracellular Trypanosoma cruzi. The settings on record: U2OS cells versus intracellular Trypanosoma cruzi, read-out: Selectivity Index. The format is toxicity, cell-based. The essentials: as §2
The test system of data set [7] is Trypanosoma cruzi. In words: Antitrypanosomal activity against intracellular Trypanosoma cruzi infected in human U2OS cells assessed as reduction in parasite count at 400 uM after 48 hrs by confocal microscopy. Type of data set: functional, organism-based.
Data set [8] concerns Trypanosoma cruzi. In words: Antitrypanosomal activity against intracellular Trypanosoma cruzi infected in human U2OS cells assessed as reduction in parasite count at 12.5 uM after 48 hrs by confocal microscopy. The format is functional, organism-based.
A short description of data set [9]: Selectivity index, ratio of IC50 for human THP1 cells to IC50 for intracellular amastigote stage of Leishmania donovani MHOM/ET/67/HU3. The settings on record: read-out: Selectivity Index. Type of data set: toxicity, cell-based, THP-1. The essentials:
as §1

The test system of data set [10] is Leishmania donovani. In words: Antileishmanial activity against extracellular promastigote stage of Leishmania donovani MHOM/ET/67/HU3 incubated for 28 hrs followed by additional 20 hrs incubation.
The test system of data set [11] is Trypanosoma cruzi. In words: Antitrypanosomal activity against intracellular Trypanosoma cruzi infected in human U2OS cells assessed as reduction in parasite count at 6.25 uM after 48 hrs by confocal microscopy. Type of data set: functional, organism-based.

For the compound `CC(C)c1ccc(CN2C3=NCCN3c3ccccc32)cc1`, the EC50 with Trypanosoma cruzi [1] and in the data set on Leishmania donovani [2] was over 50 µM in each case. Also, the 50% cytotoxic concentration (CC50) in [3] and in [5] was over 50 µM each time. Besides, in the data set on Leishmania donovani [4], the “growth inhibition (GI)” value is “inactive”.
Compound `O=C(Cn1ccnc1[N+](=O)[O-])NCc1ccccc1` [BENZNIDAZOLE] showed an EC50 in the data set with Trypanosoma cruzi [1] of 20.7 µM. Further, the selectivity ratio in [6] was over 2.42. For the same compound, the “growth inhibition (GI)” value in the data set on Trypanosoma cruzi [7] was “Active”. Also, the half-maximal cytotoxic concentration (CC50) in [5] was over 50 µM. Besides, in the data set on Trypanosoma cruzi [8], the “growth inhibition (GI)” value is “inactive”.
Turning to `C[C@@H]1[C@H](O)[C@@H](C)/C=C/C=C/C=C/C=C/C=C/C=C/C=C/[C@H](O[C@@H]2O[C@H](C)[C@@H](O)[C@H](N)[C@@H]2O)C[C@@H]2O[C@](O)(C[C@@H](O)C[C@@H](O)[C@H](O)CC[C@@H](O)C[C@@H](O)CC(=O)O[C@H]1C)C[C@H](O)[C@H]2C(=O)O` [AMPHOTERICIN B], the selectivity ratio in data set [9] is 30.2. The same compound registered an EC50 in the data set with Leishmania donovani [10] of 0.22 µM. For the same compound, the “growth inhibition (GI)” value in the data set with Leishmania donovani [4] was “Active”.
On to `CC(C)(C)c1ccc(CN2C3=NCCN3c3ccccc32)cc1`, for which the 50% effective concentration (EC50) turned out to be 1.1 µM in the data set with Trypanosoma cruzi [1], 1.25 µM in the data set on Leishmania donovani [10] and 3.05 µM in the data set on Leishmania donovani [2]. Further, the inhibition entry in the data set on Trypanosoma cruzi [1] was “Dose-dependent effect”. Moreover, the selectivity ratio was over 16.4 in data set [9] and 33.2 in data set [6]. The “growth inhibition (GI)” value in the data set on Trypanosoma cruzi [11] and in the data set with Leishmania donovani [4] was “Active” in each case. For the same compound, the cytotoxic concentration (CC50) was over 50 µM in data set [3] and 36.5 µM in [5].
As for `CCCCCCCCCCCCCCCCOP(=O)([O-])OCC[N+](C)(C)C` [MILTEFOSINE], the selectivity ratio in data set [9] was found to be 3.91. For the same compound, the concentration for a half-maximal effect (EC50) in the data set on Leishmania donovani [10] stood at 11.1 µM; with Leishmania donovani [2] it was 4.83 µM. Moreover, half-maximal cytotoxicity in data set [3] (CC50) was put at 18.9 µM. Moreover, the “growth inhibition (GI)” value in the data set with Leishmania donovani [4] is “Active”.
For `CC(C)(C)c1ccc(CCN2C3=NCCN3c3ccccc32)cc1`, the 50% effective concentration (EC50) in the data set on Trypanosoma cruzi [1] was determined as 12.7 µM; with Leishmania donovani [10] it was 20.8 µM; with Leishmania donovani [2], 25.3 µM. Moreover, the selectivity ratio was over 1.98 in data set [9] and 1.65 in data set [6]. For the same compound, the 50% cytotoxic concentration (CC50) in [3] was over 50 µM; in data set [5], 21 µM.
Turning to `Cc1ccc2c(c1)N1CCN=C1N2Cc1ccc(C(C)(C)C)cc1`, the 50% effective concentration (EC50) came out at 19.6 µM in the data set on Trypanosoma cruzi [1], 1.8 µM in the data set with Leishmania donovani [10] and 11 µM in the data set on Leishmania donovani [2]. Further, the selectivity ratio in [9] is 2.55; in [6], over 2.28. Besides, the figures for the CC50 in data set [3] and in data set [5] were 28.1 µM and over 50 µM, respectively.
